Our source for the fold change (FC) and inhibition values is ChEMBL document CHEMBL5653631, “A Potent and Selective ULK1 Inhibitor Suppresses Autophagy and Sensitizes Cancer Cells to Nutrient Stress” (iScience, 2018).

The structures appear in SMILES notation.

Assay [1] concerns the target T1, Ephrin type-B receptor 1 (Homo sapiens) (UniProt P54762).
T1 sequence (whole entry): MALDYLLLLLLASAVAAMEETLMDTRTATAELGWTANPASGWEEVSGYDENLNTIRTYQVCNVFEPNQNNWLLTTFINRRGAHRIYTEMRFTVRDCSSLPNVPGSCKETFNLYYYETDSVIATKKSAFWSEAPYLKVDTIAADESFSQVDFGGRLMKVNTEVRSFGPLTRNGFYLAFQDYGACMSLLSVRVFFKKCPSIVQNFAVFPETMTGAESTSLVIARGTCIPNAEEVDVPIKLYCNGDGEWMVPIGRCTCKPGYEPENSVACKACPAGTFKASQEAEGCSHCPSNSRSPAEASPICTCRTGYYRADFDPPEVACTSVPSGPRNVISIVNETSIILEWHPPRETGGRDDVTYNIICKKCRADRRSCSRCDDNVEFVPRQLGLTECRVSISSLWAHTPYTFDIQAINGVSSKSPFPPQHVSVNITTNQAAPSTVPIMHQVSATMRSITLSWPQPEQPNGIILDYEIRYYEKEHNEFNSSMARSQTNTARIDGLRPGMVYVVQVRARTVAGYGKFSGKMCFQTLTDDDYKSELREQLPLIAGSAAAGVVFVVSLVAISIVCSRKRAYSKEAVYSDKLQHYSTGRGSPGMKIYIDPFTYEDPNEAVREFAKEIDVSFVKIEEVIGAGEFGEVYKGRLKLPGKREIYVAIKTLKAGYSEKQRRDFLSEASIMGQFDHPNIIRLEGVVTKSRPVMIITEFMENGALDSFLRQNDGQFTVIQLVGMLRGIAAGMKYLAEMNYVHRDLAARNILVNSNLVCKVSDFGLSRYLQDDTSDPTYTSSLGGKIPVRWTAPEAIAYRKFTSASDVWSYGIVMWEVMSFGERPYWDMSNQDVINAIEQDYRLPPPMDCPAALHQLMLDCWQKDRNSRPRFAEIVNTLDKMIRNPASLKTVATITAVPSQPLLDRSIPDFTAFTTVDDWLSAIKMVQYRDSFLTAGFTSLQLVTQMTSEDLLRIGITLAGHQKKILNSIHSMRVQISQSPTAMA
Put plainly: Inhibition of human recombinant EphB1 at 500 nM related to control ULK1.

Assay [2] concerns the target T2, Activin receptor type-1B (Homo sapiens) (UniProt P36896).
T2 sequence (whole entry): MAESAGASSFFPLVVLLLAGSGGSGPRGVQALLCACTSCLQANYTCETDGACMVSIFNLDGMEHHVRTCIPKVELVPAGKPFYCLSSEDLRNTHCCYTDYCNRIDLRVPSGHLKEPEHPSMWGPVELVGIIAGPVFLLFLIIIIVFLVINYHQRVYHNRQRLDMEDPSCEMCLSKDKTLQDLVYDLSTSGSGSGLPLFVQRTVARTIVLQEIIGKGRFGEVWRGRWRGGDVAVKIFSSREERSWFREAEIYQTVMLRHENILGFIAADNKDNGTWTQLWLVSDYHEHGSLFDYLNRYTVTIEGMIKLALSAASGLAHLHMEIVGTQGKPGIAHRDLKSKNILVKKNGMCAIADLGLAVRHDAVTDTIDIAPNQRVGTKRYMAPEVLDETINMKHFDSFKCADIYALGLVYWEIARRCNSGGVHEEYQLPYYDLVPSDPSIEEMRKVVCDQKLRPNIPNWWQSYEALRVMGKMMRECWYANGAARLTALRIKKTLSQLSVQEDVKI
The assay is described as follows: Inhibition of human recombinant ALK4 at 15 nM in presence of ATP by radiometric assay relative to control. In outline:
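Panel of 327 recombinant human kinases, each assayed in vitro by radiometric activity assay in duplicate at a single inhibitor concentration per compound, chosen with reference to its ULK1 inhibition. Activity remaining was expressed as percent of vehicle control, and percent inhibition was calculated as 100 minus percent activity remaining.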

Assay [3] has as its target T3, Myosin-IIIb (Homo sapiens) (UniProt Q8WXR4).
T3 sequence (whole entry): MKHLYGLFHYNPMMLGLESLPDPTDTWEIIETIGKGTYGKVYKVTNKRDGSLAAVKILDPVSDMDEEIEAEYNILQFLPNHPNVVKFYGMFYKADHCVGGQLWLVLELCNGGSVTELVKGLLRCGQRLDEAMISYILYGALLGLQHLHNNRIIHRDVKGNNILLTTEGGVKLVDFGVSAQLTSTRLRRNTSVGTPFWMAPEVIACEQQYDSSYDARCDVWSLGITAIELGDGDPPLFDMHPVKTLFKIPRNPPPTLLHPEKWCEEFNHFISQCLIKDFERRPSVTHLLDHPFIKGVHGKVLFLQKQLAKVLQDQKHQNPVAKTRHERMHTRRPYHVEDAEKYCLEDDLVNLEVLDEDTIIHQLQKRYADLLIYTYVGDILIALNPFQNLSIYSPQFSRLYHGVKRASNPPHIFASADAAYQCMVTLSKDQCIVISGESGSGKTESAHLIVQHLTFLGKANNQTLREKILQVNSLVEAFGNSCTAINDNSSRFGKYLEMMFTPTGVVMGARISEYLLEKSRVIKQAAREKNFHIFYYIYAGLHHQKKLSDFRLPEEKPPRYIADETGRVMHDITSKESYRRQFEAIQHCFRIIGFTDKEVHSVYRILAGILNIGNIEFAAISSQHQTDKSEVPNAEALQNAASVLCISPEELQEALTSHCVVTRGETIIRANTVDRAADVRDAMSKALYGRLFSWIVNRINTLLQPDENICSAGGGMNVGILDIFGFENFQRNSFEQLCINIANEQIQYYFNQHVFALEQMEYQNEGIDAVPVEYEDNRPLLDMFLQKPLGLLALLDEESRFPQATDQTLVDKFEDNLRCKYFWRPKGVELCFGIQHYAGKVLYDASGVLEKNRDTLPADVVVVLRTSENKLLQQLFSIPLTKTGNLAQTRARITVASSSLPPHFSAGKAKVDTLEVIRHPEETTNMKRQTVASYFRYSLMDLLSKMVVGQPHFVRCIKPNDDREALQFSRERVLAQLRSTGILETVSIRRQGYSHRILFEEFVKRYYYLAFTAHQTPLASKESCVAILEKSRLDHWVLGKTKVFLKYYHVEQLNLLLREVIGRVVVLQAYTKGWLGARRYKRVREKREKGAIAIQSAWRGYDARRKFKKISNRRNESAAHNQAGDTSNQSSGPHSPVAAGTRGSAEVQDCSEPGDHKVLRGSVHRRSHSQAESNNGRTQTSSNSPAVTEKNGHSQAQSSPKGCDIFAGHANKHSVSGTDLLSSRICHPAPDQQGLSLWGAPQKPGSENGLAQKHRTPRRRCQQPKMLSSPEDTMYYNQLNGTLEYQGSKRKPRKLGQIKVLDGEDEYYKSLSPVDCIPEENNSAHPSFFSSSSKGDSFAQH
Put plainly: Inhibition of human recombinant MYO3B at 15 nM in presence of ATP by radiometric assay relative to control.

The target in assay [4] is Protein kinase C gamma type (Homo sapiens) (UniProt P05129). Put plainly: Inhibition of human recombinant PKCg at 15 nM related to control ULK1.

As to `CNC(=O)c1ccccc1Oc1nc(Nc2cc(OC)c(OC)c(OC)c2)ncc1Br`, in assay [1], the fold change (FC) was 0.14.
The inhibition is the relative decrease from the control value, in per cent. For the compound `CC(C)[C@H](NC(=O)c1cc(-c2cnn3cc(-c4ccc(OCCN5CCCCC5)cc4)cnc23)cs1)C(F)(F)F`, the inhibition in assay [2] was determined as 20%; in assay [3], 6%. Moreover, the fold change (FC) in assay [4] was 0.
